In general, logP refers to the decadic logarithm of the partition coefficient of the neutral form, usually between octanol and water. High values mean a more lipophilic compound, low ones a more hydrophilic compound.

Experimental findings from ChEMBL document CHEMBL1126647, “Fluorine-18-labeled progestin ketals: synthesis and target tissue uptake selectivity of potential imaging agents for receptor-positive breast tumors” (J Med Chem, 1993) are described below.

For data set [1], the target named is T1, Progesterone receptor (Rattus norvegicus) (UniProt Q63449).
T1 sequence (whole entry): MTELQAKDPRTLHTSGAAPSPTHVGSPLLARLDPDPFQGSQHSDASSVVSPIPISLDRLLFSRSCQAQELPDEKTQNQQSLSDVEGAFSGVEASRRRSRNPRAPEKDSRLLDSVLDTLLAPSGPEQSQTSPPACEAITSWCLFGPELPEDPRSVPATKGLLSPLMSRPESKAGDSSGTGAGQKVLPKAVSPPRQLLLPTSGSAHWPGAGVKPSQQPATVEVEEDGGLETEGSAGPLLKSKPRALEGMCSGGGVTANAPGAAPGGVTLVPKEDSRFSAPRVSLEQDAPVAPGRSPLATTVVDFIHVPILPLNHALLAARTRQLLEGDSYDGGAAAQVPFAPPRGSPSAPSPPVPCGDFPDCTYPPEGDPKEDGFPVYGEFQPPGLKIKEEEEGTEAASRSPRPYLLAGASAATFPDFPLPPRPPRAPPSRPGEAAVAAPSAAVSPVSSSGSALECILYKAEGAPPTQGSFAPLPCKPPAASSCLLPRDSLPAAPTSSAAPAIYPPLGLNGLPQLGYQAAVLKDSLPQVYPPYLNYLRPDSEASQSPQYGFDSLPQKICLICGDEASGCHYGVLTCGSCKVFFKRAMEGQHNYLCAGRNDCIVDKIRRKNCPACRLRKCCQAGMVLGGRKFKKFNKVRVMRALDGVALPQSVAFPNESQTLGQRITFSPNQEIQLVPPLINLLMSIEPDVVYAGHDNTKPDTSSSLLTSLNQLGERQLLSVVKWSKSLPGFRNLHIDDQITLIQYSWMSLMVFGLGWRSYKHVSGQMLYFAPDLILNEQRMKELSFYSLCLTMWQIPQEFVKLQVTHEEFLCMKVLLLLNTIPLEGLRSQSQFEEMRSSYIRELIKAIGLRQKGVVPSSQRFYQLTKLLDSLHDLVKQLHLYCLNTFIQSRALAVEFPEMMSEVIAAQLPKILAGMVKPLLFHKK
Nature of the data set: Tissue distribution in muscle 1 hr after [18F]4 injection into estrogen-primed immature rats at normal dose. In kind it is functional, tissue-based. A digest of the protocol: (§1)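 Female Sprague-Dawley rats, 23 days old, primed with estradiol 5 μg s.c. in 20% ethanol/sunflower oil on two days and used 24 h later. Under ether, they received 51 μCi tracer (30 Ci/mmol) iv via the tail vein in 0.1 mL 10% ethanol/saline. Killed by decapitation at 1 h; tissues weighed and gamma-counted. Results as %ID/g or tissue ratios, mean ± SD, n = 5.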

Data set [2] has as its target T1, Progesterone receptor (Rattus norvegicus). Description: Tissue distribution in uterus/muscle 1 hr after [18F]4 injection into estrogen-primed immature rats at normal dose. In kind it is functional, tissue-based. A digest of the protocol:
as §1

Data set [3] has the same target. Description: Relative binding affinity for progesterone receptor compared to R5020.
For data set [4] the target is unchanged. Nature of the data set: Tissue distribution in uterus 1 hr after [18F]4 injection into estrogen-primed immature rats at normal dose. In kind it is functional, tissue-based. A digest of the protocol: as §1
Data set [5] shares this target. Description: Tissue distribution in kidney 1 hr after [18F]4 injection into estrogen-primed immature rats at normal dose. In kind it is functional, tissue-based. A digest of the protocol:
as §1

Data set [6] deals with T2, Mineralocorticoid receptor (Rattus norvegicus) (UniProt P22199).
T2 sequence (whole entry): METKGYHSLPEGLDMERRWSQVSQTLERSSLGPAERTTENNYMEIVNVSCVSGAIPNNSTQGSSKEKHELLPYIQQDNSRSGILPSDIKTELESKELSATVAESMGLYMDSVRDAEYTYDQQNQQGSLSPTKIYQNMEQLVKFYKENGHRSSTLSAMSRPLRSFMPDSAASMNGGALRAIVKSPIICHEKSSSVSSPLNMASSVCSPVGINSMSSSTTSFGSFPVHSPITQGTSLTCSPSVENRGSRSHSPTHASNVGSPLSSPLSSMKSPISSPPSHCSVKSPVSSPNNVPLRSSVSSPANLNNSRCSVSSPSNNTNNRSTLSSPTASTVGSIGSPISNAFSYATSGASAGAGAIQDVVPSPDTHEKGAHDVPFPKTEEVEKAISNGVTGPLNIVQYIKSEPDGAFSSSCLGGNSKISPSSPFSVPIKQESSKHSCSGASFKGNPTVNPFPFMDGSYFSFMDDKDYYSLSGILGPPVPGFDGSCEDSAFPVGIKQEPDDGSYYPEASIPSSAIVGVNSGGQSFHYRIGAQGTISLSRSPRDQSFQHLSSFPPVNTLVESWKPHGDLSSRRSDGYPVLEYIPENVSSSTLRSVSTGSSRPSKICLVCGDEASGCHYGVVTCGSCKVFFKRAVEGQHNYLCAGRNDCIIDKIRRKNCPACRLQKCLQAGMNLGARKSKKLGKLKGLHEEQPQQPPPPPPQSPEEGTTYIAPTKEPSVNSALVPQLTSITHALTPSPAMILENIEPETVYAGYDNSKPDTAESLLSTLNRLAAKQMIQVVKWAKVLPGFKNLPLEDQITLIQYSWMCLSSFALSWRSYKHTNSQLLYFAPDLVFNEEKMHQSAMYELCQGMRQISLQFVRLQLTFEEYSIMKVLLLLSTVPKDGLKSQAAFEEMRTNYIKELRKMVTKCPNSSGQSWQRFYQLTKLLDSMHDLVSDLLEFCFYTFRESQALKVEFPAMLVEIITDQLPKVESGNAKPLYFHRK
Description: Relative binding affinity (RBA) for mineralocorticoid receptor compared to aldosterone.

Data set [7] is described as follows: Partition coefficient (logP). In kind it is physicochemical. The note with it: octanol/water. A digest of the protocol:
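Octanol/water partition measured as log P by the Minick method. For some reference progestins, log P was also measured by shake flask.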

With `CC[C@@H]1C[C@H]2[C@@H]3CCC4=CC(=O)CC[C@@H]4[C@H]3CC[C@]2(C)[C@H]1C(=O)CF`, the Injected dose/g in data set [1] came to 0.42%; in data set [2] it was 16%; in data set [4] it was 6.43%; in data set [5], 1.05%. Moreover, the relative binding affinity (RBA) stood at 700 in data set [3] and 3.2 in data set [6]. In data set [7], this molecule gave a logP of 4.66.
`CC[C@@H]1C[C@H]2[C@@H]3CCC4=CC(=O)CC[C@@H]4[C@H]3CC[C@]2(C)[C@H]1C(=O)CO`: the relative binding affinity (RBA) in data set [3] is 200; in data set [6], 0.92. This molecule yielded a logP in data set [7] of 4.01.
`C[C@]1(c2ccc(F)cc2)O[C@@H]2CC3C4CCC5=CC(=O)CC[C@@H]5C4CC[C@]3(C)[C@]2(C(=O)CO)O1` (stereo partly specified) showed a relative binding affinity (RBA) in data set [3] of 1.3. Moreover, in data set [7], the logP was determined as 4.84.
Turning to `CCC(=O)[C@@]1(C)CC[C@H]2[C@@H]3CCC4=CC(=O)CCC4=C3CC[C@@]21C` [PROMEGESTONE], the relative binding affinity (RBA) in data set [3] turned out to be 100; in data set [6], 0.93. The logP in data set [7] was found to be 4.05.
Take `CC(=O)[C@H]1CC[C@H]2[C@@H]3CCC4=CC(=O)CC[C@]4(C)[C@H]3CC[C@]12C`: in data set [3], the relative binding affinity (RBA) came out at 13.
